Assay results: ChEMBL document CHEMBL3774372, “Design, physico-chemical properties and biological evaluation of some new N-[(phenoxy)alkyl]- and N-{2-[2-(phenoxy)ethoxy]ethyl}aminoalkanols as anticonvulsant agents” (Bioorg Med Chem, 2016)
Activity calls are given as the source filed them.

How the values were obtained:
Rattus norvegicus [1] = test: Neurotoxicity in rat at 30 mg/kg, po after […] by rotarod test; format: toxicity, organism-based; details: in vivo
Mus musculus [2] = test: Anticonvulsant activity in mouse assessed as protection against maximal electric shock-induced seizures at 30 mg/kg, ip measured after 4 hrs; format: functional, organism-based
In short: (§1)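 Mice dosed ip with suspension in 0.5% methylcellulose; maximal electroshock applied at the listed time after dosing. Protection = abolition of hindlimb tonic extension component of seizure; reported as animals protected/animals tested.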

Mus musculus [3] = test: Neurotoxicity in mouse at 100 mg/kg, ip after 0.5 hrs by rotarod test; format: toxicity, organism-based; details: in vivo
In short: (§2)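 Mice were dosed ip with compound suspended in 0.5% methylcellulose. Rotarod: a 1 in. knurled rod turning at 6 rpm. Neurotoxicity was scored as failure to stay on the rod for at least 1 min in each of three trials. Results are given as the number of animals affected out of the number tested.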

Rattus norvegicus [4] = test: Neurotoxicity in rat at 30 mg/kg, po after 1 hr by rotarod test; format: toxicity, organism-based; details: in vivo
Mus musculus [5] = test: Neurotoxicity in mouse at 300 mg/kg, ip after 4 hrs by rotarod test; format: toxicity, organism-based; details: in vivo; in short: as §2
Mus musculus [6] = test: Anticonvulsant activity in mouse assessed as protection against maximal electric shock-induced seizures at 30 mg/kg, ip measured after 0.5 hrs; format: functional, organism-based; in short: as §1
Rattus norvegicus [7] = test: Neurotoxicity in rat at 30 mg/kg, po after 4 hrs by rotarod test; format: toxicity, organism-based; details: in vivo
Mus musculus [8] = test: Anticonvulsant activity in mouse assessed as protection against maximal electric shock-induced seizures at 100 mg/kg, ip measured after 0.5 hrs; format: functional, organism-based; in short: as §1
Mus musculus [9] = test: Anticonvulsant activity in mouse assessed as protection against subcutaneous pentylenetetrazol-induced seizures at 100 mg/kg, ip measured after 0.5 hrs; format: functional, organism-based
In short: (§3)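 Mice dosed ip as 0.5% methylcellulose suspension; pentylenetetrazole 85 mg/kg in 0.9% NaCl injected subcutaneously into posterior midline, animals watched at least 30 min. Protection = no threshold seizure (single clonic spasm episode lasting ≥5 s); scored protected/tested.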

Rattus norvegicus [10] = test: Anticonvulsant activity in rat assessed as protection against maximal electric shock-induced seizures at 30 mg/kg, po measured after […]; format: functional, organism-based
Rattus norvegicus [11] = test: Anticonvulsant activity in rat assessed as protection against maximal electric shock-induced seizures at 30 mg/kg, po measured after 1 hr; format: functional, organism-based
In short: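 Rats dosed ip or orally as 0.5% methylcellulose suspension; maximal electroshock at listed time. Protection = abolition of hindlimb tonic extension; 4 rats per group, scored protected/tested.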

Mus musculus [12] = test: Neurotoxicity in mouse at 30 mg/kg, ip after 0.5 hrs by rotarod test; format: toxicity, organism-based; details: in vivo; in short: as §2
Mus musculus [13] = test: Anticonvulsant activity in mouse assessed as protection against maximal electric shock-induced seizures at 100 mg/kg, ip measured after 4 hrs; format: functional, organism-based; in short: as §1
Mus musculus [14] = test: Anticonvulsant activity in mouse assessed as protection against maximal electric shock-induced seizures at 300 mg/kg, ip measured after 0.5 hrs; format: functional, organism-based; in short: as §1
Rattus norvegicus [15] = test: Neurotoxicity in rat at 30 mg/kg, po after 2 hrs by rotarod test; format: toxicity, organism-based; details: in vivo
Rattus norvegicus [16] = test: Neurotoxicity in rat at 30 mg/kg, po after 0.5 hrs by rotarod test; format: toxicity, organism-based; details: in vivo
Mus musculus [17] = test: Anticonvulsant activity in mouse assessed as protection against subcutaneous pentylenetetrazol-induced seizures at 30 mg/kg, ip measured after 0.5 hrs; format: functional, organism-based; in short: as §3
Mus musculus [18] = test: Anticonvulsant activity in mouse assessed as protection against maximal electric shock-induced seizures at 300 mg/kg, ip measured after 4 hrs; format: functional, organism-based; in short: as §1
Mus musculus [19] = test: Neurotoxicity in mouse at 100 mg/kg, ip after 4 hrs by rotarod test; format: toxicity, organism-based; details: in vivo; in short: as §2
Mus musculus [20] = test: Neurotoxicity in mouse at 30 mg/kg, ip after 4 hrs by rotarod test; format: toxicity, organism-based; details: in vivo; in short: as §2
Mus musculus [21] = test: Anticonvulsant activity in mouse assessed as protection against subcutaneous pentylenetetrazol-induced seizures at 300 mg/kg, ip measured after 0.5 hrs; format: functional, organism-based; in short: as §3
Mus musculus [22] = test: Anticonvulsant activity in mouse assessed as protection against subcutaneous pentylenetetrazol-induced seizures at 300 mg/kg, ip measured after 4 hrs; format: functional, organism-based; in short: as §3
Mus musculus [23] = test: Anticonvulsant activity in mouse assessed as protection against subcutaneous pentylenetetrazol-induced seizures at 100 mg/kg, ip measured after 4 hrs; format: functional, organism-based; in short: as §3
Mus musculus [24] = test: Anticonvulsant activity in mouse assessed as protection against subcutaneous pentylenetetrazol-induced seizures at 30 mg/kg, ip measured after 4 hrs; format: functional, organism-based; in short: as §3
Mus musculus [25] = test: Anticonvulsant activity in mouse assessed as protection against maximal electric shock-induced seizures at 3 mg/kg, ip measured after 0.5 hrs; format: functional, organism-based; in short: as §1
Mus musculus [26] = test: Anticonvulsant activity in mouse assessed as protection against maximal electric shock-induced seizures at 10 mg/kg, ip measured after 0.5 hrs; format: functional, organism-based; in short: as §1
Mus musculus [27] = test: Neurotoxicity in mouse at 300 mg/kg, ip after 0.5 hrs by rotarod test; format: toxicity, organism-based; details: in vivo; in short: as §2
Mus musculus [28] = test: Neurotoxicity in mouse at 50 mg/kg, ip after 2 hrs by rotarod test; format: toxicity, organism-based; details: in vivo; in short: as §2
Mus musculus [29] = test: Neurotoxicity in mouse at 50 mg/kg, ip after 1 hr by rotarod test; format: toxicity, organism-based; details: in vivo; in short: as §2
Mus musculus [30] = test: Neurotoxicity in mouse at 50 mg/kg, ip after 4 hrs by rotarod test; format: toxicity, organism-based; details: in vivo; in short: as §2

Cc1cc(C)c(OCCNCC(O)c2ccccc2)c(C)c1 (configuration not stated)
Activity (Rattus norvegicus [1]): Non-toxic
Activity (Mus musculus [2]): inactive
Activity (Mus musculus [3]): Non-toxic
Activity (Rattus norvegicus [4]): Non-toxic
Activity (Mus musculus [5]): Non-toxic
Activity (Mus musculus [6]): inactive
Activity (Rattus norvegicus [7]): Non-toxic
Activity (Mus musculus [8]): Active
Activity (Mus musculus [9]): inactive
Activity (Rattus norvegicus [10]): inactive
Activity (Rattus norvegicus [11]): inactive
Activity (Mus musculus [12]): Non-toxic
Activity (Mus musculus [13]): inactive
Activity (Mus musculus [14]): Active
Activity (Rattus norvegicus [15]): Non-toxic
Activity (Rattus norvegicus [16]): Non-toxic
Activity (Mus musculus [17]): inactive
Activity (Mus musculus [18]): Active
Activity (Mus musculus [19]): Non-toxic
Activity (Mus musculus [20]): Non-toxic
Activity (Mus musculus [21]): inactive

Cc1cccc(OCCNCC(O)c2ccccc2)c1C (configuration not stated)
Activity (Mus musculus [2]): inactive
Activity (Mus musculus [5]): Non-toxic
Activity (Mus musculus [6]): inactive
Activity (Mus musculus [22]): inactive
Activity (Mus musculus [8]): inactive
Activity (Mus musculus [9]): inactive
Activity (Mus musculus [12]): Non-toxic
Activity (Mus musculus [13]): inactive
Activity (Mus musculus [14]): inactive
Activity (Mus musculus [23]): inactive
Activity (Mus musculus [24]): inactive
Activity (Mus musculus [18]): inactive
Activity (Mus musculus [20]): Non-toxic
Activity (Mus musculus [21]): inactive

Cc1cc(C)c(OCCN[C@H](C)CO)c(C)c1
Activity (Mus musculus [25]): inactive
Activity (Mus musculus [2]): inactive
Activity (Mus musculus [3]): Toxic
Activity (Mus musculus [6]): Active
Activity (Mus musculus [26]): inactive
Activity (Mus musculus [8]): Active
Activity (Mus musculus [9]): inactive
Activity (Mus musculus [27]): Toxic
Activity (Mus musculus [12]): Non-toxic
Activity (Mus musculus [13]): inactive
Activity (Mus musculus [23]): inactive
Activity (Mus musculus [17]): inactive
Activity (Mus musculus [24]): inactive
Activity (Mus musculus [19]): Non-toxic
Activity (Mus musculus [20]): Non-toxic

Cc1cccc(C)c1OCCOCCN[C@H](C)CO
Activity (Mus musculus [28]): Non-toxic
Activity (Mus musculus [3]): Toxic
Activity (Mus musculus [29]): Non-toxic
Activity (Mus musculus [30]): Non-toxic
Activity (Mus musculus [27]): Toxic
Activity (Mus musculus [12]): Non-toxic
Activity (Mus musculus [20]): Non-toxic
